Test results reported in the EternaBench riboswitch data.

Tested on: MS2 coat protein
Assay: apparent Kd, MS2 coat protein; higher = weaker binding; RNA-MaP array; tryptophan 2.4 mM where present
Conditions: designed as: OFF switch for tryptophan
Procedure, shortened: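 Apparent Kd: the median of filtered binding-curve fits from single clusters. Designs were transcribed on Illumina sequencing-chip clusters by stalled E. coli RNA polymerase and titrated with SNAP-549-labelled MS2 coat protein from 0.7 or 1.5 nM, doubling to 3 µM, in 100 mM Tris-HCl pH 7.5, 80 mM KCl, 4 mM MgCl2, BSA, DTT, yeast tRNA and Tween-20. Each series ran without and then with constant ligand, and green signal was normalised to red-channel RNA signal and control-cluster median Fmax.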

AUAAUUGGGUUAAUUAGUUUUAGGUCCAGUCGAGGACCGGUACGGCCGCCACUCGUUCCGAGAUACAUGAGGAUCACCCAUGUUA
apparent Kd (no ligand): 32.9 nM | apparent Kd (ligand present: tryptophan): 34.1 nM
